Legend:
Format in all cases: functional
SF-295 [1] = test: Cytotoxicity against human SF295 cells assessed as cell growth at 100 nM after 48 hrs by sulforhodamine B assay; conditions: SF-295, 48 h, read-out: Activity
SK-MEL-28 [2] = test: Cytotoxicity against human SK-MEL-28 cells assessed as cell growth at 100 nM after 48 hrs by sulforhodamine B assay; conditions: SK-MEL-28, 48 h, read-out: Activity
RXF 393 [3] = test: Cytotoxicity against human RXF393 cells assessed as cell growth at 100 nM after 48 hrs by sulforhodamine B assay; conditions: RXF 393, 48 h, read-out: Activity
MCF7 [4] = test: Cytotoxicity against human MCF7 cells assessed as cell growth at 100 nM after 48 hrs by sulforhodamine B assay; conditions: MCF7, 48 h, read-out: Activity
SR [5] = test: Cytotoxicity against human SR cells assessed as cell growth at 1 uM after 48 hrs by sulforhodamine B assay; conditions: read-out: Activity
NCI-H226 [6] = test: Cytotoxicity against human NCI-H226 cells assessed as cell growth at 1 uM after 48 hrs by sulforhodamine B assay; conditions: NCI-H226, 48 h, read-out: Activity
HCC 2998 [7] = test: Cytotoxicity against human HCC2998 cells assessed as cell growth at 1 uM after 48 hrs by sulforhodamine B assay; conditions: HCC 2998, 48 h, read-out: Activity
SR [8] = test: Cytotoxicity against human SR cells assessed as cell growth at 0.01 uM after 48 hrs by sulforhodamine B assay; conditions: read-out: Activity
MDA-MB-435 = test: Cytotoxicity against human MDA-MB-435 cells assessed as cell growth at 0.01 uM after 48 hrs by sulforhodamine B assay; conditions: MDA-MB-435, 48 h, read-out: Activity
OVCAR-3 = test: Cytotoxicity against human OVCAR-3 cells assessed as cell growth at 0.01 uM after 48 hrs by sulforhodamine B assay; conditions: OVCAR-3, 48 h, read-out: Activity
ACHN = test: Cytotoxicity against human ACHN cells assessed as cell growth at 0.01 uM after 48 hrs by sulforhodamine B assay; conditions: read-out: Activity
SK-MEL-28 [9] = test: Cytotoxicity against human SK-MEL-28 cells assessed as cell growth at 0.001 uM after 48 hrs by sulforhodamine B assay; conditions: SK-MEL-28, 48 h, read-out: Activity
RXF 393 [10] = test: Cytotoxicity against human RXF393 cells assessed as cell growth at 0.001 uM after 48 hrs by sulforhodamine B assay; conditions: RXF 393, 48 h, read-out: Activity
SR [11] = test: Growth inhibition of human SR cells after 48 hrs by sulforhodamine B assay
Procedure, shortened: (§1)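 NCI 60-cell screen, five-dose mode. Cells grown in RPMI 1640 with 5% FBS and 2 mM L-glutamine and plated at 5000-40,000 cells/well according to doubling time. After 24 h preincubation, a Tz plate was TCA-fixed. Five concentrations (10-fold or 1/2 log dilutions) were applied for 48 h at 37 °C. SRB staining read at 515 nm. IC50 taken from [(Ti-Tz)/(C-Tz)]×100 = 50.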

NCI-H226 [12] = test: Growth inhibition of human NCI-H226 cells after 48 hrs by sulforhodamine B assay; conditions: NCI-H226, 48 h; procedure, shortened: as §1
HCC 2998 [13] = test: Growth inhibition of human HCC2998 cells after 48 hrs by sulforhodamine B assay; conditions: HCC 2998, 48 h; procedure, shortened: as §1
SK-MEL-28 [14] = test: Growth inhibition of human SK-MEL-28 cells after 48 hrs by sulforhodamine B assay; conditions: SK-MEL-28, 48 h; procedure, shortened: as §1
DU-145 = test: Cytotoxicity against human DU145 cells assessed as cell growth at 0.01 uM after 48 hrs by sulforhodamine B assay; conditions: DU-145, 48 h, read-out: Activity
SR [15] = test: Cytotoxicity against human SR cells assessed as cell growth at 100 nM after 48 hrs by sulforhodamine B assay; conditions: read-out: Activity
NCI-H226 [16] = test: Cytotoxicity against human NCI-H226 cells assessed as cell growth at 100 nM after 48 hrs by sulforhodamine B assay; conditions: NCI-H226, 48 h, read-out: Activity
RXF 393 [17] = test: Growth inhibition of human RXF393 cells after 48 hrs by sulforhodamine B assay; conditions: RXF 393, 48 h; procedure, shortened: as §1
MCF7 [18] = test: Growth inhibition of human MCF7 cells after 48 hrs by sulforhodamine B assay; conditions: MCF7, 48 h; procedure, shortened: as §1
CCRF-CEM = test: Cytotoxicity against human CCRF-CEM cells assessed as cell growth at 10 uM; conditions: read-out: Activity
Procedure, shortened: (§2)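 Single-dose NCI-60 screen at 10 µM. Cells were grown in RPMI 1640 with 5% FBS and 2 mM L-glutamine, then treated for 48 h at 37 °C. Protein was measured by SRB staining with absorbance at 515 nm. Percentage growth was recorded, and inhibition percentage was calculated as 100 minus growth percentage.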

CAKI-1 = test: Cytotoxicity against human Caki1 cells assessed as cell growth at 1 uM after 48 hrs by sulforhodamine B assay; conditions: CAKI-1, 48 h, read-out: Activity
RXF 393 [19] = test: Cytotoxicity against human RXF393 cells assessed as cell growth at 1 uM after 48 hrs by sulforhodamine B assay; conditions: RXF 393, 48 h, read-out: Activity
MCF7 [20] = test: Cytotoxicity against human MCF7 cells assessed as cell growth at 1 uM after 48 hrs by sulforhodamine B assay; conditions: MCF7, 48 h, read-out: Activity
HOP-92 = test: Cytotoxicity against human HOP92 cells assessed as cell growth at 10 uM; conditions: read-out: Activity; procedure, shortened: as §2
KM12 = test: Cytotoxicity against human KM12 cells assessed as cell growth at 10 uM; conditions: read-out: Activity
Procedure, shortened: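 NCI-60 screen: cells grown in RPMI 1640 with 5% FBS and 2 mM L-glutamine, plated at 5000–40,000 cells/well according to doubling time, and preincubated 24 h at 37 °C, 5% CO2. The single 10 µM dose (DMSO stock) was added, then incubated 48 h. Cells were TCA-fixed and stained with 0.4% SRB, read at 515 nm, and growth % calculated against time-zero and control plates.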

[21] = Cytotoxicity against human […] cells assessed as cell growth at 10 uM after 48 hrs by sulforhodamine B assay; conditions: read-out: Activity
HCC 2998 [22] = test: Cytotoxicity against human HCC2998 cells assessed as cell growth at 10 uM after 48 hrs by sulforhodamine B assay; conditions: HCC 2998, 48 h, read-out: Activity
SF-295 [23] = test: Cytotoxicity against human SF295 cells assessed as cell growth at 10 uM after 48 hrs by sulforhodamine B assay; conditions: SF-295, 48 h, read-out: Activity
SK-MEL-28 [24] = test: Cytotoxicity against human SK-MEL-28 cells assessed as cell growth at 10 uM after 48 hrs by sulforhodamine B assay; conditions: SK-MEL-28, 48 h, read-out: Activity
786-0 = test: Cytotoxicity against human 786-0 cells assessed as cell growth at 10 uM after 48 hrs by sulforhodamine B assay; conditions: 786-0, 48 h, read-out: Activity
PC-3 = test: Cytotoxicity against human PC3 cells assessed as cell growth at 10 uM after 48 hrs by sulforhodamine B assay; conditions: PC-3, 48 h, read-out: Activity
MCF7 [25] = test: Cytotoxicity against human MCF7 cells assessed as cell growth at 10 uM after 48 hrs by sulforhodamine B assay; conditions: MCF7, 48 h, read-out: Activity
[26] = read-out: LC50 (the source's name)

With `Cc1cc(O)cc(-c2nn(CC#N)cc2-c2ccnc(-c3ccc(N(C)C)cc3)c2)c1` as the molecule, how does the growth at 0.1 µM (SF-295 [1]) read?
The growth at 0.1 µM was 78%.

And the growth at 0.1 µM (SK-MEL-28 [2])?
Its growth at 0.1 µM is 96%.

What about the growth at 0.1 µM (RXF 393 [3]) of the same molecule?
The growth at 0.1 µM was 120%.

What about the growth at 0.1 µM (MCF7 [4]) of the same molecule?
Its growth at 0.1 µM is 50%.

What about the growth at 1 µM (SR [5]) of the same molecule?
Its growth at 1 µM is 17%.

And the growth at 1 µM (NCI-H226 [6])?
Its growth at 1 µM is 19%.

And the growth at 1 µM (HCC 2998 [7])?
The growth at 1 µM was 13%.

What about the growth at 0.01 µM (SR [8]) of the same molecule?
Its growth at 0.01 µM is 93%.

What about the growth at 0.01 µM (MDA-MB-435) of the same molecule?
Its growth at 0.01 µM is 91%.

And the growth at 0.01 µM (OVCAR-3)?
Its growth at 0.01 µM is 91%.

What about the growth at 0.01 µM (ACHN) of the same molecule?
Its growth at 0.01 µM is 82%.

What about the growth at 0.001 µM (SK-MEL-28 [9]) of the same molecule?
The growth at 0.001 µM was 102%.

What about the growth at 0.001 µM (RXF 393 [10]) of the same molecule?
Its growth at 0.001 µM is 100%.

What about the GI50 (SR [11]) of the same molecule?
Its GI50 is 2.64 µM.

And the LC50 (concentration killing 50% of cells) (SR [11])?
The LC50 (concentration killing 50% of cells) was over 100 µM.

And the TGI (SR [11])?
The TGI was over 100 µM.

What about the GI50 (NCI-H226 [12]) of the same molecule?
The GI50 was 4.18 µM.

What about the TGI (NCI-H226 [12]) of the same molecule?
Its TGI is 21.8 µM.

And the CC50 (NCI-H226 [12]; [26])?
The CC50 was over 100 µM.

And the GI50 (HCC 2998 [13])?
The GI50 was 3.19 µM.

And the TGI (HCC 2998 [13])?
The TGI was 13.2 µM.

What about the CC50 (HCC 2998 [13]; [26]) of the same molecule?
The CC50 was 37.2 µM.

And the GI50 (SK-MEL-28 [14])?
The GI50 was 5.22 µM.

And the TGI (SK-MEL-28 [14])?
Its TGI is 32.4 µM.

And the CC50 (SK-MEL-28 [14]; [26])?
The CC50 was over 100 µM.

What about the growth at 0.01 µM (DU-145) of the same molecule?
The growth at 0.01 µM was 97%.

What about the growth at 0.1 µM (SR [15]) of the same molecule?
The growth at 0.1 µM was 74%.

What about the growth at 0.1 µM (NCI-H226 [16]) of the same molecule?
The growth at 0.1 µM was 100%.

And the GI50 (RXF 393 [17])?
The GI50 was 2.87 µM.

And the LC50 (concentration killing 50% of the starting cells) (RXF 393 [17])?
Its LC50 (concentration killing 50% of the starting cells) is over 100 µM.

And the TGI (RXF 393 [17])?
The TGI was 61.4 µM.

And the GI50 (MCF7 [18])?
The GI50 was 0.975 µM.

What about the LC50 (MCF7 [18]) of the same molecule?
Its LC50 is 69.9 µM.

What about the TGI (MCF7 [18]) of the same molecule?
Its TGI is 13.9 µM.

What about the growth at 10 µM (CCRF-CEM) of the same molecule?
Its growth at 10 µM is 40.3%.

And the growth at 1 µM (CAKI-1)?
Its growth at 1 µM is 9%.

What about the growth at 1 µM (RXF 393 [19]) of the same molecule?
Its growth at 1 µM is -32%.

What about the growth at 1 µM (MCF7 [20]) of the same molecule?
The growth at 1 µM was 10%.

And the growth at 10 µM (HOP-92)?
Its growth at 10 µM is 32.4%.

What about the growth at 10 µM (KM12) of the same molecule?
Its growth at 10 µM is 27.3%.

What about the growth at 10 µM [21] of the same molecule?
The growth at 10 µM was -28%.

And the growth at 10 µM (HCC 2998 [22])?
Its growth at 10 µM is -98%.

And the growth at 10 µM (SF-295 [23])?
The growth at 10 µM was -54%.

What about the growth at 10 µM (SK-MEL-28 [24]) of the same molecule?
Its growth at 10 µM is -31%.

And the growth at 10 µM (786-0)?
The growth at 10 µM was -49%.

What about the growth at 10 µM (PC-3) of the same molecule?
The growth at 10 µM was -9%.

What about the growth at 10 µM (MCF7 [25]) of the same molecule?
Its growth at 10 µM is -61%.
